The values that follow come from ChEMBL document CHEMBL4346661, “Design, synthesis and evaluation of novel diaryl-1,5-diazoles derivatives bearing morpholine as potent dual COX-2/5-LOX inhibitors and antitumor agents” (Eur J Med Chem, 2019).

The structures appear in SMILES notation. Activity calls are given as the source filed them. The rule behind the calls is not given here.

For one assay, the system named is MCF7. Nature of the assay: Antiproliferative activity against human MCF7 cells incubated for 48 hrs by MTT assay. The class given is functional, cell-based. The settings on record: MCF7, 48 h. A digest of the protocol: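 MTT assay on F10 (murine melanoma), HeLa, A549, MCF-7 and 293T (human renal epithelium) cells. IC50 given as mean ± SD of three independent experiments.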
On the technique in general: Tetrazolium assays rely on reduction of a dye to a coloured formazan, in cell work by metabolically active cells.

Assay [1] deals with T1, Prostaglandin G/H synthase 2 (Homo sapiens, UniProt P35354).
T1 sequence (P35354 whole entry): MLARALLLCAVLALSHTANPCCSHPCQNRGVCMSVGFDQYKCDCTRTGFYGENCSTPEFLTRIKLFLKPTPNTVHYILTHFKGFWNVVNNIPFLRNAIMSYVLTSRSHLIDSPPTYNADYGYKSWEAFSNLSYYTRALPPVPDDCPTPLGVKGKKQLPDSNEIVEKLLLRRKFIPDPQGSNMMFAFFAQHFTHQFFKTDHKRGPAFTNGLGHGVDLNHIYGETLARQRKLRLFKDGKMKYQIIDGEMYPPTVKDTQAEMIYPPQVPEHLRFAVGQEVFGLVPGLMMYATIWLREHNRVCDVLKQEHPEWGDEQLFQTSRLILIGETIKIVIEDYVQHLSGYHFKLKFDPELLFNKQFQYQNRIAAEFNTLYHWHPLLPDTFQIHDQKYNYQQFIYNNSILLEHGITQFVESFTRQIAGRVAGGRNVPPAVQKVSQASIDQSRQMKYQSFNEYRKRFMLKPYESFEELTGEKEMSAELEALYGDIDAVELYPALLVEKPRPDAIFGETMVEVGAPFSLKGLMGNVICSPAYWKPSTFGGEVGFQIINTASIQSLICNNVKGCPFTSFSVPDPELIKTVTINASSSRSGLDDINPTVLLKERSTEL
Nature of the assay: Inhibition of COX2 (unknown origin) using arachidonic acid as substrate incubated for 10 mins by Ellman's reagent based COX-1/COX-2 ELISA assay. (In general: DTNB colorimetry detects thiols as they appear.)

The subject of assay [2] is B16-F10. Briefly: Induction of apoptosis in mouse B16F10 cells assessed as late apoptosis cells at 12.5 uM incubated for 48 hrs by Annexin-V-FITC/propidium iodide staining-based flow cytometric analysis (reference value: 2.88%). The format is functional. In a few lines: (§1)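 F10 cells were exposed to 0, 3.125, 6.25, 12.5 or 25 µM for 48 h. Cells were stained with Annexin V/PI and read by flow cytometry. Data are mean ± SD of three independent experiments.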
Background: In flow cytometry, cells or beads pass a laser one at a time.

The subject of assay [3] is B16-F10. Briefly: Induction of apoptosis in mouse B16F10 cells assessed as necrosis cells at 12.5 uM incubated for 48 hrs by Annexin-V-FITC/propidium iodide staining-based flow cytometric analysis (reference value: 0.186%). The format is functional. In a few lines: as §1
In assay [4] the test system is B16-F10. Briefly: Induction of apoptosis in mouse B16F10 cells assessed as viable cells at 3.125 uM incubated for 48 hrs in presence of apoptosis inhibitor z-VAD-fmk by Annexin-V-FITC/propidium iodide staining-based flow cytometric analysis (reference value: 92.5%). The class given is functional. The settings on record: B16-F10, 48 h, read-out: Activity.
Assay [5] deals with B16-F10. Briefly: Induction of apoptosis in mouse B16F10 cells assessed as early apoptosis cells at 3.125 uM incubated for 48 hrs in presence of apoptosis inhibitor z-VAD-fmk by Annexin-V-FITC/propidium iodide staining-based flow cytometric analysis (reference value: 3.83%). The format is functional.
For assay [6], the system named is B16-F10. Nature of the assay: Induction of apoptosis in mouse B16F10 cells assessed as necrosis cells at 12.5 uM incubated for 48 hrs in presence of apoptosis inhibitor z-VAD-fmk by Annexin-V-FITC/propidium iodide staining-based flow cytometric analysis (reference value: 0.558%). The format is functional.
For assay [7], the system named is B16-F10. Nature of the assay: Induction of apoptosis in mouse B16F10 cells assessed as necrosis cells at 25 uM incubated for 48 hrs in presence of apoptosis inhibitor z-VAD-fmk by Annexin-V-FITC/propidium iodide staining-based flow cytometric analysis (reference value: 0.558%). The format is functional.
The subject of assay [8] is B16-F10. Briefly: Induction of cell cycle arrest in mouse B16F10 cells assessed as cell accumulation at S phase at 12.5 uM incubated for 48 hrs by propidium iodide staining-based flow cytometric analysis (reference value: 14.16%). The class given is functional.
Assay [9] deals with B16-F10. Nature of the assay: Induction of cell cycle arrest in mouse B16F10 cells assessed as cell accumulation at G2 phase at 25 uM incubated for 48 hrs by propidium iodide staining-based flow cytometric analysis (reference value: 22.43%). The class given is functional.
In assay [10] the test system is B16-F10. Briefly: Inhibition of LPS-induced PGE2 production in mouse B16F10 cells at 6.25 uM incubated for 24 hrs by enzyme immunoassay. The format is functional, cell-based. In a few lines:
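F10 cells treated for 24 h alongside LPS (1 µg/ml), test agent at 6.25 µM. Supernatant collected by centrifugation and PGE2 measured with a PGE2 enzyme immunoassay (ELISA) kit. Mean ± SD of three independent experiments.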

`NS(=O)(=O)c1ccc(-n2nc(C(=O)NCCCN3CCOCC3)cc2-c2ccc(C(F)(F)F)cc2)cc1`: the IC50 in the assay on MCF7 amounted to 7.65 µM; in assay [1], 0.17 µM. Also, the Activity with B16-F10 [2] was 5.09%; with B16-F10 [3], 0.685%; in the assay with B16-F10 [5], 4.31%; with B16-F10 [6] it was 0.105%; in the assay on B16-F10 [7] it was 0.845%; in the assay with B16-F10 [8] it was 15.42%. Further, the Activity in the assay with B16-F10 [9] came to 33.6%. The viability at 3.125 µM with B16-F10 [4] is 90.9%. Moreover, in the assay on B16-F10 [10], the inhibition result was “Active”.

One may read the IC50 as the concentration needed to halve the response being measured.
